Publication PMC5035790 (Annals of Oncology, 2016)

System: patients with advanced solid tumors or non-Hodgkin's lymphoma
Experiment: Phase I dose-escalation study: safety, tolerability, MTD, adverse events
Format: in vivo, human
Procedure, shortened: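 Adults with advanced solid tumours (plus NHL and type 2 diabetic expansion cohorts) received a 1-h IV infusion on days 1, 8 and 15 of 28-day cycles over 0.1–1.2 mg/kg. Accelerated titration escalated the dose by 100% per cohort. MTD was the highest dose given to six patients with ≤1 DLT. Fasting was 8 h pre- and 3 h post-start on cycle 1 day 1. AEs were assessed at planned times each cycle and at follow-up.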

## COc1c(OCCCN2CCOCC2)ccc2c1N=C(NC(=O)c1cnc(N)nc1)N1CCN=C21 [copanlisib, Copanlisib]
0.8 mg/kg dose-escalation cohort
  dose-limiting toxicities (DLTs): no DLTs
14 of 57 patients
  dose modifications caused by drug-related AEs: 25%
NHL expansion, 0.8 mg/kg, n=9
  Any drug-related AE: 8 (89) n (%)
  Drug-related AEs of grade 3: 5 (56) n (%)
  Drug-related AEs of grade 4: 1 (11) n (%)
  Drug-related diarrhea, all grades: 3 (33) n (%)
  Drug-related diarrhea, grade 3: 0 n (%)
  Drug-related fatigue, all grades: 3 (33) n (%)
  Drug-related fatigue, grade 3: 0 n (%)
  Drug-related hyperglycemia, all grades: 8 (89) n (%)
  Drug-related hyperglycemia, grade 3: 3 (33) n (%)
  Drug-related hypertension, all grades: 3 (33) n (%)
  Drug-related hypertension, grade 3: 3 (33) n (%)
  Drug-related nausea, all grades: 7 (78) n (%)
  Drug-related nausea, grade 3: 0 n (%)
  Drug-related oral cavity mucositis, all grades: 3 (33) n (%)
  Drug-related oral cavity mucositis, grade 3: 0 n (%)
  Drug-related rash/desquamation, all grades: 2 (22) n (%)
  Drug-related rash/desquamation, grade 3: 1 (11) n (%)
  Drug-related vomiting, all grades: 1 (11) n (%)
  Drug-related vomiting, grade 3: 0 n (%)
All patients, n=57, text
  Drug-related hyperglycemia, all grades: 63%
  Drug-related hypertension, all grades: 21%
  Drug-related hypertension, grade 3: 14%
  diarrhea, all-grade: 16%
  diarrhea, grade ≥3: 2%
  drug-related rash, grade 3: 7%
All patients, n=57, text, all events grade ≤2
  Drug-related nausea, all grades: 37%
Cohort 1, 0.1 mg/kg, n=1
  Any drug-related AE: 1 (100) n (%)
  Drug-related AEs of grade 3: 0 n (%)
  Drug-related AEs of grade 4: 0 n (%)
  Drug-related diarrhea, all grades: 0 n (%)
  Drug-related diarrhea, grade 3: 0 n (%)
  Drug-related fatigue, all grades: 0 n (%)
  Drug-related fatigue, grade 3: 0 n (%)
  Drug-related hyperglycemia, all grades: 0 n (%)
  Drug-related hyperglycemia, grade 3: 0 n (%)
  Drug-related hypertension, all grades: 0 n (%)
  Drug-related hypertension, grade 3: 0 n (%)
  Drug-related nausea, all grades: 0 n (%)
  Drug-related nausea, grade 3: 0 n (%)
  Drug-related oral cavity mucositis, all grades: 0 n (%)
  Drug-related oral cavity mucositis, grade 3: 0 n (%)
  Drug-related rash/desquamation, all grades: 0 n (%)
  Drug-related rash/desquamation, grade 3: 0 n (%)
  Drug-related vomiting, all grades: 0 n (%)
  Drug-related vomiting, grade 3: 0 n (%)
Cohort 2, 0.2 mg/kg, n=3
  Any drug-related AE: 3 (100) n (%)
  Drug-related AEs of grade 3: 2 (67) n (%)
  Drug-related AEs of grade 4: 0 n (%)
  Drug-related diarrhea, all grades: 2 (67) n (%)
  Drug-related diarrhea, grade 3: 1 (33) n (%)
  Drug-related fatigue, all grades: 1 (33) n (%)
  Drug-related fatigue, grade 3: 0 n (%)
  Drug-related hyperglycemia, all grades: 1 (33) n (%)
  Drug-related hyperglycemia, grade 3: 0 n (%)
  Drug-related hypertension, all grades: 0 n (%)
  Drug-related hypertension, grade 3: 0 n (%)
  Drug-related nausea, all grades: 3 (100) n (%)
  Drug-related nausea, grade 3: 0 n (%)
  Drug-related oral cavity mucositis, all grades: 1 (33) n (%)
  Drug-related oral cavity mucositis, grade 3: 0 n (%)
  Drug-related rash/desquamation, all grades: 0 n (%)
  Drug-related rash/desquamation, grade 3: 0 n (%)
  Drug-related vomiting, all grades: 1 (33) n (%)
  Drug-related vomiting, grade 3: 0 n (%)
Cohort 3, 0.4 mg/kg, n=3
  Any drug-related AE: 2 (67) n (%)
  Drug-related AEs of grade 3: 1 (33) n (%)
  Drug-related AEs of grade 4: 0 n (%)
  Drug-related diarrhea, all grades: 0 n (%)
  Drug-related diarrhea, grade 3: 0 n (%)
  Drug-related fatigue, all grades: 0 n (%)
  Drug-related fatigue, grade 3: 0 n (%)
  Drug-related hyperglycemia, all grades: 1 (33) n (%)
  Drug-related hyperglycemia, grade 3: 0 n (%)
  Drug-related hypertension, all grades: 1 (33) n (%)
  Drug-related hypertension, grade 3: 1 (33) n (%)
  Drug-related nausea, all grades: 0 n (%)
  Drug-related nausea, grade 3: 0 n (%)
  Drug-related oral cavity mucositis, all grades: 0 n (%)
  Drug-related oral cavity mucositis, grade 3: 0 n (%)
  Drug-related rash/desquamation, all grades: 0 n (%)
  Drug-related rash/desquamation, grade 3: 0 n (%)
  Drug-related vomiting, all grades: 0 n (%)
  Drug-related vomiting, grade 3: 0 n (%)
Cohort 4, 0.8 mg/kg, n=7
  Any drug-related AE: 7 (100) n (%)
  Drug-related AEs of grade 3: 4 (57) n (%)
  Drug-related AEs of grade 4: 0 n (%)
  Drug-related diarrhea, all grades: 1 (14) n (%)
  Drug-related diarrhea, grade 3: 0 n (%)
  Drug-related fatigue, all grades: 0 n (%)
  Drug-related fatigue, grade 3: 0 n (%)
  Drug-related hyperglycemia, all grades: 7 (100) n (%)
